Assay results taken from ChEMBL document CHEMBL4014314, “Rational Design of Bisubstrate-Type Analogues as Inhibitors of DNA Methyltransferases in Cancer Cells” (J Med Chem, 2017).
pEC50: −log10 of the molar value. Active and inactive are the calls of the source. No cut-off for these calls is given here.

Assays:
[1] = molecular target: T1, DNA (cytosine-5)-methyltransferase 3A (Homo sapiens, UniProt Q9Y6K1); assay: Inhibition of human DNMT3A catalytic domain using AdoMet assessed as reduction of methylation in 5'-biotin/3' 6-carboxyfluorescein labeled DNA duplex at CpG site after 1 hr by fluorescence assay
How it was run: (§1)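 Human full-length DNMT1 and catalytic DNMT3A tested for methylation of a DNA duplex; the paper gives assay details elsewhere. EC50 from a sigmoid dose-response fit with variable Hill slope; reported as median with SE from at least two independent experiments for DNMT1 and three for DNMT3A; DNMT3A curves run in technical duplicates.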

[2] = molecular target: T1, DNA (cytosine-5)-methyltransferase 3A; assay: Inhibition of human DNMT3A catalytic domain using AdoMet assessed as reduction of methylation in 5'-biotin/3' 6-carboxyfluorescein labeled DNA duplex at CpG site at 32 uM after 1 hr by fluorescence assay relative to control
[3] = organism: Homo sapiens; assay: Inhibition of DNMT in human KG1 cells assessed as luciferase gene driven CMV promoter demethylation by measuring fold increase in luciferase reactivation at 1 uM after 24 hrs by luciferase reporter gene assay relative to control; type: cell-based
How it was run: (§2)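 Leukemia KG-1 cells carrying a stable luciferase gene under a partially methylated CMV promoter, treated in 96-well plates for 24 h. Luciferase signal read by luminescence (Britelite); reactivation fold expressed as ratio to non-treated cells. Mean of three experiments with standard error.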

[4] = molecular target: T2, DNA (cytosine-5)-methyltransferase 1 (Homo sapiens, UniProt P26358); assay: Inhibition of full length His-tagged human DNMT1 using SAM/[methyl-3H]SAM assessed as reduction of methylation in biotinylated hemimethylated DNA duplex at 100 uM after 1 hr by scintillation counting method relative to control
[5] = organism: Homo sapiens; assay: Inhibition of DNMT in human KG1 cells assessed as luciferase gene driven CMV promoter demethylation by measuring fold increase in luciferase reactivation at 5 uM after 24 hrs by luciferase reporter gene assay relative to control; type: cell-based; how it was run: as §2
[6] = molecular target: T2, DNA (cytosine-5)-methyltransferase 1; assay: Inhibition of full length His-tagged human DNMT1 using SAM/[methyl-3H]SAM assessed as reduction of methylation in biotinylated hemimethylated DNA duplex at 32 uM after 1 hr by scintillation counting method relative to control
[7] = molecular target: T2, DNA (cytosine-5)-methyltransferase 1; assay: Inhibition of full length His-tagged human DNMT1 using SAM/[methyl-3H]SAM assessed as reduction of methylation in biotinylated hemimethylated DNA duplex after 1 hr by scintillation counting method; how it was run: as §1
[8] = molecular target: T1, DNA (cytosine-5)-methyltransferase 3A; assay: Inhibition of human DNMT3A catalytic domain using AdoMet assessed as reduction of methylation in 5'-biotin/3' 6-carboxyfluorescein labeled DNA duplex at CpG site at 10 uM after 1 hr by fluorescence assay relative to control
[9] = Solubility of the compound in RPMI-1640 medium; type: physicochemical
[10] = Binding affinity to 117 bp pBS DNA at 0.01 to 10 uM after 15 mins using 3'-end labeled using alpha-[32P]-dATP by DNase I footprinting assay
[11] = organism: Homo sapiens; assay: Inhibition of DNMT in human KG1 cells assessed as increase in DNA accessibility by opening the chromatin at 5 uM after 24 hrs by NOMe-Seq method relative to control; type: cell-based; design: scale not given: the % may be the effect or the level left
How it was run: (§3)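 CMV-luc KG-1 acute myeloid leukemia cells in RPMI-1640 with 10% FCS, seeded 2 × 10^5/mL and treated for 24 h at 1 or 5 μM. NOMe-Seq: bisulfite conversion, CMV promoter PCR (40 cycles), cloning and sequencing. CpG methylation and GpC accessibility expressed as ratio of percentage methylated cytosines in treated versus untreated sample.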

[12] = organism: Homo sapiens; assay: Inhibition of DNMT in human KG1 cells assessed as CpG site demethylation at CMV promoter at 5 uM after 24 hrs by NOMe-Seq method relative to control; type: cell-based; how it was run: as §3
[13] = Binding affinity to 5'-TATATACGTACGGTGTTTTCACCGTACGTATATA-3' CpG site hairpin duplex DNA (unknown origin) assessed as change in melting temperature at 10 uM
[14] = Binding affinity to 265 bp pBS DNA at 0.01 to 10 uM after 15 mins using 3'-end labeled using alpha-[32P]-dATP by DNase I footprinting assay
[15] = test system: KG-1; assay: Toxicity in human KG1 cells assessed as effect on cell viability at 5 uM after 24 hrs by ATPLite assay; type: cell-based; settings: kg-1, 24 h
[16] = organism: Homo sapiens; assay: Inhibition of DNMT in human KG1 cells assessed as nucleosome occupancy at CMV promoter by measuring increase in luciferase signal at 5 uM after 24 hrs by NOMe-Seq method relative to control; type: cell-based
[17] = organism: Homo sapiens; assay: Inhibition of DNMT in human HCT116 cells assessed as demethylation of CDKN2A promoter at 100 nM after 3 days by COBRA analysis relative to control; type: cell-based
How it was run: (§4)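 HCT116 colon cancer cells in MEM with HEPES, L-glutamine and 10% FCS, 37 °C, 5% CO2; seeded 1 × 10^5/mL, treated for 3 or 7 days at 100 nM. Bisulfite-converted DNA amplified at the CDKN2A promoter, then digested with BsiEI at 60 °C for 90 min (COBRA); bands quantified on 2% agarose gel. Methylation given as ratio to untreated cells; at least two independent experiments, standard errors.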

[18] = Binding affinity to 5'-TATATACGTACTGTGTTTTCACAGTACGTATATA-3' CpG site hairpin duplex DNA (unknown origin) assessed as change in melting temperature at 10 uM
[19] = organism: Homo sapiens; assay: Inhibition of DNMT in human HCT116 cells assessed as demethylation of CDKN2A promoter at 100 nM after 7 days by COBRA analysis relative to control; type: cell-based; how it was run: as §4
[20] = organism: Homo sapiens; assay: Inhibition of DNMT in human HCT116 cells assessed as induction of CDKN2A mRNA expression at 100 nM after 3 days by RT qPCR method; type: cell-based
How it was run: (§5)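 HCT116 cells seeded 1 × 10^5/mL and exposed to 100 nM for 3 or 7 days. CDKN2A mRNA quantified by RT-qPCR with SYBR chemistry: 95 °C 30 s, then 40 cycles of 95 °C 5 s and 60 °C 30 s, followed by a melt curve. Expressed as fold change relative to untreated cells; at least two independent experiments, standard errors.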

[21] = organism: Homo sapiens; assay: Inhibition of DNMT in human KG1 cells assessed as luciferase gene driven CMV promoter demethylation by measuring luciferase reactivation at 0.1 uM after 24 hrs by luciferase reporter gene assay; type: cell-based; how it was run: as §2
[22] = organism: Homo sapiens; assay: Inhibition of DNMT in human HCT116 cells assessed as induction of CDKN2A mRNA expression at 100 nM after 7 days by RT qPCR method relative to control; type: cell-based; how it was run: as §5
[23] = organism: Homo sapiens; assay: Inhibition of DNMT in human KG1 cells assessed as increase in DNA accessibility by opening the chromatin at 1 uM after 24 hrs by NOMe-Seq method relative to control; type: cell-based; design: scale not given: the % may be the effect or the level left; how it was run: as §3
[24] = organism: Homo sapiens; assay: Inhibition of DNMT in human KG1 cells assessed as CpG site demethylation at CMV promoter at 1 uM after 24 hrs by NOMe-Seq method relative to control; type: cell-based; how it was run: as §3
[25] = organism: Homo sapiens; assay: Inhibition of DNMT in human KG1 cells assessed as luciferase gene driven CMV promoter demethylation by measuring luciferase reactivation at 1 uM after 24 hrs by luciferase reporter gene assay; type: cell-based; how it was run: as §2
[26] = organism: Homo sapiens; assay: Inhibition of DNMT in human KG1 cells assessed as luciferase gene driven CMV promoter demethylation by measuring luciferase reactivation at 5 uM after 24 hrs by luciferase reporter gene assay; type: cell-based; how it was run: as §2

T1 sequence (Q9Y6K1 whole entry, looked up, the tested form may be a part): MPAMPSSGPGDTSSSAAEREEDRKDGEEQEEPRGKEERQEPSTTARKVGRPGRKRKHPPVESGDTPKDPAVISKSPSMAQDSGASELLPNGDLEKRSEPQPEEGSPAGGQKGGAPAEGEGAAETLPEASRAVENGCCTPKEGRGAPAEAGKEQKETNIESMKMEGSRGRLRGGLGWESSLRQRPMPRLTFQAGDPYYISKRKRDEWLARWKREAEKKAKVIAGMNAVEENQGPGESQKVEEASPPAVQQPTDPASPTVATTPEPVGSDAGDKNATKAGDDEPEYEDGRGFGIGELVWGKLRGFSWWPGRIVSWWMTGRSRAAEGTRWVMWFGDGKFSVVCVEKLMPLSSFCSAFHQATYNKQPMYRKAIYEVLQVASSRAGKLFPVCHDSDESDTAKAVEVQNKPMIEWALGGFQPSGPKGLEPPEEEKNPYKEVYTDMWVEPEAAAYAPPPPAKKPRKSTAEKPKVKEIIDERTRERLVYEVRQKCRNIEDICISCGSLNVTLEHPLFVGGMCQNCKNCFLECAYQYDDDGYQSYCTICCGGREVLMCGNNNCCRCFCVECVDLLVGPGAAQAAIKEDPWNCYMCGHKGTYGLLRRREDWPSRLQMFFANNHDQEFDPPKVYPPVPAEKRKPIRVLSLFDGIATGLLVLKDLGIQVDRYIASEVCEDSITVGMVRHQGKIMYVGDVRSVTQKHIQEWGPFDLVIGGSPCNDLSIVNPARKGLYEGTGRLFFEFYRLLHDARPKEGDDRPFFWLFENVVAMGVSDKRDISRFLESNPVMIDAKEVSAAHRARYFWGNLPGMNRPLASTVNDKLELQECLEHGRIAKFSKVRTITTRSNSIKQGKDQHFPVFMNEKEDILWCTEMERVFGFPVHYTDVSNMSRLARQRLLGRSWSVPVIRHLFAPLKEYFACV
T2 sequence (P26358 whole entry): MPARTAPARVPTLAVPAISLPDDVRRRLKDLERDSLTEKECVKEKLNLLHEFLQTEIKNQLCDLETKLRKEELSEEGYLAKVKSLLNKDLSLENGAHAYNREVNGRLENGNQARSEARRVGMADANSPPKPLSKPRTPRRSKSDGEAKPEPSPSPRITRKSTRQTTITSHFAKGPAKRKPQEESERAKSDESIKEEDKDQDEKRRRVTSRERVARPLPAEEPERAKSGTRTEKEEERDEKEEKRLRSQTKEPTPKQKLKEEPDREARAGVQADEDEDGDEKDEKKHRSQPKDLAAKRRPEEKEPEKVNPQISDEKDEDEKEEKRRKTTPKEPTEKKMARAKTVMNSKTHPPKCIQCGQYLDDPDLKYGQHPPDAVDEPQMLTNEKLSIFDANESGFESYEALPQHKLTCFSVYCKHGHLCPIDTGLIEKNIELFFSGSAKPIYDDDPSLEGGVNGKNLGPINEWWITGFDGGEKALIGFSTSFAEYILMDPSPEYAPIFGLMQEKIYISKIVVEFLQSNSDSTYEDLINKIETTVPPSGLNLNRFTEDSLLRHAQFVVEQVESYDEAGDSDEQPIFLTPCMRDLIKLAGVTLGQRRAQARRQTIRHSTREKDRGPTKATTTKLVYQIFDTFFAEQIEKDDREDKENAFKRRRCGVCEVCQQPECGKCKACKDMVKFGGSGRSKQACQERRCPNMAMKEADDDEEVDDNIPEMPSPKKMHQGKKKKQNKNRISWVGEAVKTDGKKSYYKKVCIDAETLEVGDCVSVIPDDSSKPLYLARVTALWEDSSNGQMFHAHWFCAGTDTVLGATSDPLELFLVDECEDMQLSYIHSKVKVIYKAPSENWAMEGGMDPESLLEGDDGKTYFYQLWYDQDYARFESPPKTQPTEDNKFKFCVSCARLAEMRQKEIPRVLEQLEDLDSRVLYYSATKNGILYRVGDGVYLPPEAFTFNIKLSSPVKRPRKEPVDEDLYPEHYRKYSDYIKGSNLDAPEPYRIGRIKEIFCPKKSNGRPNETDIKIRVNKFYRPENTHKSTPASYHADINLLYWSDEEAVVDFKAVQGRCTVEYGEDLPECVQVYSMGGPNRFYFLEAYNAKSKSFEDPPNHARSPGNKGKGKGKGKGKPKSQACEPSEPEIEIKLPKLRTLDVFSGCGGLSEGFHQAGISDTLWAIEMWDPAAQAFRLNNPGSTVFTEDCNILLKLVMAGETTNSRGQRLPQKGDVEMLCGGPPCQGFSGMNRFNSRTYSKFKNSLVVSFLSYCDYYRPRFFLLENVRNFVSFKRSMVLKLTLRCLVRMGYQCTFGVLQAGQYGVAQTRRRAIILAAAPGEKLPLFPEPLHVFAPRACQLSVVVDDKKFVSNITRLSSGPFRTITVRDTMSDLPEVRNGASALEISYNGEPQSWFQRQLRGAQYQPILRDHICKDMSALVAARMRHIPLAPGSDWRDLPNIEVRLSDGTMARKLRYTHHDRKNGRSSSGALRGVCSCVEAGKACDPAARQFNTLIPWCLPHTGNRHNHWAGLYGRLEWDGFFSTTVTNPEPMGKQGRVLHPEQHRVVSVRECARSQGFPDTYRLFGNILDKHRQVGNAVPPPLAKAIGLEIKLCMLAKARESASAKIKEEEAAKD

Row | Compound | pEC50 [1] | inhibition [2] [%] | inhibition [4] [%] | inhibition [6] [%] | pEC50 [7] | inhibition [8] [%] | further results
1 | COc1cc2nccc(NCCN3CCC(COc4ccc5c(NCCCc6ccccc6)ncnc5c4)CC3)c2cc1OC | 5.85 | 95 | 81 | 57 | 4.52 | 95 | –
2 | c1ccc(CCCNc2ncnc3cc(OCC4CCN(CCNc5ccnc6ccccc56)CC4)ccc23)cc1 | 5.36 | 98 | 91 | 25 | 4.34 | 81 | Activity [10]: inactive; Activity [11]: 77%; fold change (FC) [3]: 4; fold change (FC) [5]: 4; inhibition [12]: 33%; Activity [13]: inactive; Activity [14]: inactive; Activity [15]: Non-Toxic; fold change (FC) [16]: 4.7; inhibition [17]: 32%; Activity [18]: inactive; inhibition [19]: 42%
3 | c1ccc(CCNc2ncnc3cc(OCC4CCN(CCNc5ccnc6ccccc56)CC4)ccc23)cc1 | 5.31 | 99 | 98 | 38 | 4.49 | 80 | –
4 | Nc1ncn([C@H]2C[C@H](O)[C@@H](CO)O2)c(=O)n1 | – | – | – | – | – | – | Activity [23]: 120%; inhibition [24]: 50%; inhibition [17]: 60%; inhibition [19]: 80%
5 | c1ccc(NCCNc2ncnc3cc(OCC4CCN(CCNc5ccnc6ccccc56)CC4)ccc23)cc1 | 5.17 | 95 | 93 | 61 | 4.14 | 76 | –
6 | c1ccc(CCCNc2ncnc3cc(OCC4CCN(CCNc5cccc6ccccc56)CC4)ccc23)cc1 | – | 0 | 0 | 0 | – | 0 | inhibition [25]: inactive; inhibition [26]: inactive

Second part, led by results:

Row | pEC50 [1] | inhibition [2] [%] | inhibition [4] [%] | inhibition [6] [%] | pEC50 [7] | inhibition [8] [%] | Compound | further results
7 | 6.52 | 90 | 94 | 86 | 4.70 | 91 | c1ccc2c(NCCNc3ncnc4cc(OCC5CCN(CCNc6ccnc7ccccc67)CC5)ccc34)cccc2c1 | fold change (FC) [3]: 4; fold change (FC) [5]: 4; solubility [9]: Soluble
8 | 5.92 | 100 | 97 | 75 | 4.59 | 88 | Clc1ccc(CCNc2ncnc3cc(OCC4CCN(CCNc5ccnc6ccccc56)CC4)ccc23)cc1 | –
9 | 6.00 | 98 | 97 | 0 | – | 84 | Clc1cccc(CCNc2ncnc3cc(OCC4CCN(CCNc5ccnc6ccccc56)CC4)ccc23)c1 | –
10 | 5.96 | 83 | 69 | 24 | 4.00 | 86 | c1ccc(-c2ccc(CNc3ncnc4cc(OCC5CCN(CCNc6ccnc7ccccc67)CC5)ccc34)cc2)cc1 | Activity [20]: inactive; Activity [11]: 87%; inhibition [21]: Active; fold change (FC) [3]: 4; fold change (FC) [5]: 4; inhibition [12]: 52%; fold change (FC) [22]: 13; Activity [15]: Non-Toxic; fold change (FC) [16]: 4.2; inhibition [17]: 20%; inhibition [19]: 71%
11 | 5.72 | 60 | 100 | 100 | 4.80 | 96 | c1ccc2c(CCCNc3ncnc4cc(OCC5CCN(CCNc6ccnc7ccccc67)CC5)ccc34)cccc2c1 | –
12 | 5.68 | 100 | 100 | 83 | 4.62 | 89 | Cc1cc(NCCN2CCC(COc3ccc4c(NCCCc5ccccc5)ncnc4c3)CC2)c2ccccc2n1 | –
13 | 5.47 | 100 | 100 | 82 | 4.57 | 82 | COc1ccc(CCNc2ncnc3cc(OCC4CCN(CCNc5ccnc6ccccc56)CC4)ccc23)cc1 | –
